Assay results published in ChEMBL document CHEMBL1134691, “3-Phenyl-5-acyloxymethyl-2H,5H-furan-2-ones: synthesis and biological activity of a novel group of potential antifungal drugs” (2001).
In brackets after ≈: the same amount, converted by molar mass.

Tests used:
[1] = Inhibition of Trichophyton mentagrophytes 445 growth for 72 hours in vitro.; format: functional, Arthroderma benhamiae
How it was run: (§1)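 Dermatophyte grown in MOPS-buffered (0.165 M, pH 7.0) RPMI 1640 containing L-glutamine, in an M27-A microdilution format. Inoculum 5 × 10^3 cfu/mL final. Compounds from DMSO stocks (≤2% final), 2-fold dilutions 1000–0.24 µmol/L. Incubated at 35 °C, growth judged visually at 72 and 120 h. MIC endpoint is 80% inhibition relative to control; measured twice in duplicate.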

Trichosporon beigelii [2] = test: Inhibition of Trichosporon beigelli 1188 for 24 hours in vitro.; format: functional
How it was run: (§2)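 Microdilution following NCCLS M27-A. Medium: RPMI 1640 with L-glutamine, 0.165 M MOPS, pH 7.0. Final inoculum 5 × 10^3 cfu/mL. Compounds dissolved in DMSO, final ≤2%, serially halved from 1000 to 0.24 µmol/L. Incubated at 35 °C and read at 24 and 48 h. MIC defined as 80% inhibition of control growth; run twice in duplicate.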

Lichtheimia corymbifera [3] = test: In vitro inhibition of Absidia corymbifera 272 growth for 24 hours.; format: functional
How it was run: (§3)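 Filamentous isolates tested by microdilution per NCCLS M27-A in RPMI 1640 plus L-glutamine, buffered with 0.165 M MOPS to pH 7.0. Final inoculum 5 × 10^3 cfu/mL. Compounds in DMSO (final ≤2%), 2-fold series over 1000–0.24 µmol/L. Plates held at 35 °C and read visually after 24 and 48 h. MIC taken as 80% inhibition of control growth; determined twice in duplicate.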

Candida tropicalis [4] = test: Inhibition of Candida tropicalis 156 growth for 24 hours in vitro.; format: functional
How it was run: (§4)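 NCCLS M27-A broth microdilution in RPMI 1640 with L-glutamine and 0.165 M MOPS, pH 7.0. Isolates kept on Sabouraud dextrose agar. Inoculum 5 × 10^3 cfu/mL final. Compounds were diluted in DMSO (≤2% final) and tested in 2-fold dilutions of 1000–0.24 µmol/L. Incubation at 35 °C, OD540 read at 24 and 48 h. MIC = 80% growth inhibition versus control; assays run twice in duplicate.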

Lichtheimia corymbifera [5] = test: In vitro inhibition of Absidia corymbifera 272 growth for 48 hours.; format: functional; how it was run: as §3
Nakaseomyces glabratus [6] = test: Inhibition of Candida glabrata 20/I growth for 24 hours in vitro.; format: functional; how it was run: as §4
[7] = Inhibition of Trichophyton mentagrophytes 445 growth for 120 hours in vitro.; format: functional, Arthroderma benhamiae; how it was run: as §1
Clavispora lusitaniae [8] = test: Inhibition of Candida lusitaniae 2446/I growth for 48 hours in vitro.; format: functional; how it was run: as §4
Candida albicans [9] = test: Inhibition of Candida albicans ATCC 44859 growth for 24 hours in vitro.; format: functional; how it was run: as §4
Candida albicans [10] = test: Inhibition of Candida albicans ATCC 90028 for 24 hours in vitro.; format: functional; how it was run: as §4
Candida parapsilosis [11] = test: Inhibition of Candida parapsilosis ATCC 22019 growth for 48 hours in vitro.; format: functional; how it was run: as §4
Clavispora lusitaniae [12] = test: Inhibition of Candida lusitaniae 2446/I growth for 24 hours in vitro.; format: functional; how it was run: as §4
Trichosporon beigelii [13] = test: Inhibition of Trichosporon beigelli 1188 for 48 hours in vitro.; format: functional; how it was run: as §2
Pichia kudriavzevii [14] = test: Inhibition of Candida krusei ATCC 6258 growth for 48 hours in vitro.; format: functional; settings: Pichia kudriavzevii, ATCC 6258, 48 h; read-out: MIC; how it was run: as §4
Candida tropicalis [15] = test: Inhibition of Candida tropicalis 156 growth for 48 hours in vitro.; format: functional; how it was run: as §4
Candida albicans [16] = test: Inhibition of Candida albicans ATCC 90028 for 48 hours in vitro.; format: functional; how it was run: as §4
Candida parapsilosis [17] = test: Inhibition of Candida parapsilosis ATCC 22019 growth for 24 hours in vitro.; format: functional; how it was run: as §4
Aspergillus fumigatus [18] = test: Inhibition of Aspergillus fumigatus 231 growth for 24 hours in vitro.; format: functional; how it was run: as §3
Nakaseomyces glabratus [19] = test: Inhibition of Candida glabrata 20/I growth for 48 hours in vitro.; format: functional; how it was run: as §4
Pichia kudriavzevii [20] = test: Inhibition of Candida krusei ATCC 6258 growth for 24 hours in vitro.; format: functional; how it was run: as §4
Aspergillus fumigatus [21] = test: Inhibition of Aspergillus fumigatus 231 growth for 48 hours in vitro.; format: functional; how it was run: as §3
Candida albicans [22] = test: Inhibition of Candida albicans ATCC 44859 growth for 48 hours in vitro.; format: functional; how it was run: as §4
Pichia kudriavzevii [23] = test: Inhibition of Candida krusei E28 growth for 48 hours in vitro.; format: functional; how it was run: as §4
Pichia kudriavzevii [24] = test: Inhibition of Candida krusei E28 growth for 24 hours in vitro.; format: functional; how it was run: as §4
[25] = Trichophyton benhamiae, 72 h, read-out: MIC
[26] = Trichosporon beigelii, 24 h, read-out: MIC
[27] = Lichtheimia corymbifera, 24 h, read-out: MIC
[28] = Candida tropicalis, 24 h, read-out: MIC
[29] = Lichtheimia corymbifera, 48 h, read-out: MIC
[30] = Nakaseomyces glabratus, 24 h, read-out: MIC
[31] = Trichophyton benhamiae, 120 h, read-out: MIC
[32] = Clavispora lusitaniae, 48 h, read-out: MIC
[33] = Candida albicans, ATCC 44859, 24 h, read-out: MIC
[34] = Candida albicans, ATCC 90028, 24 h, read-out: MIC
[35] = Lodderomyces parapsilosis, ATCC 22019, 48 h, read-out: MIC
[36] = Clavispora lusitaniae, 24 h, read-out: MIC
[37] = Trichosporon beigelii, 48 h, read-out: MIC
[38] = Candida tropicalis, 48 h, read-out: MIC
[39] = Candida albicans, ATCC 90028, 48 h, read-out: MIC
[40] = Lodderomyces parapsilosis, ATCC 22019, 24 h, read-out: MIC
[41] = Aspergillus fumigatus, 24 h, read-out: MIC
[42] = Nakaseomyces glabratus, 48 h, read-out: MIC
[43] = Pichia kudriavzevii, ATCC 6258, 24 h, read-out: MIC
[44] = Aspergillus fumigatus, 48 h, read-out: MIC
[45] = Candida albicans, ATCC 44859, 48 h, read-out: MIC
[46] = Pichia kudriavzevii, 48 h, read-out: MIC
[47] = Pichia kudriavzevii, 24 h, read-out: MIC

O=C1OC(CO)C=C1c1ccc(Br)cc1 (stereo unspecified)
MIC [1, 25]: 15.6 µM (≈ 4.21 µg/mL) | MIC (Trichosporon beigelii [2]; [26]): 125 µM (≈ 33.6 µg/mL) | MIC (Lichtheimia corymbifera [3]; [27]): 250 µM (≈ 67.3 µg/mL) | MIC (Candida tropicalis [4]; [28]): 250 µM (≈ 67.3 µg/mL) | MIC (Lichtheimia corymbifera [5]; [29]): 250 µM (≈ 67.3 µg/mL) | MIC (Nakaseomyces glabratus [6]; [30]): 125 µM (≈ 33.6 µg/mL) | MIC [7, 31]: 15.6 µM (≈ 4.21 µg/mL) | MIC (Clavispora lusitaniae [8]; [32]): 250 µM (≈ 67.3 µg/mL) | MIC (Candida albicans [9]; [33]): 31.2 µM (≈ 8.41 µg/mL) | MIC (Candida albicans [10]; [34]): 250 µM (≈ 67.3 µg/mL) | MIC (Candida parapsilosis [11]; [35]): 500 µM (≈ 135 µg/mL) | MIC (Clavispora lusitaniae [12]; [36]): 250 µM (≈ 67.3 µg/mL) | MIC (Trichosporon beigelii [13]; [37]): 500 µM (≈ 135 µg/mL) | MIC (Pichia kudriavzevii [14]): 1000 µM (≈ 269 µg/mL) | MIC (Candida tropicalis [15]; [38]): 500 µM (≈ 135 µg/mL) | MIC (Candida albicans [16]; [39]): 250 µM (≈ 67.3 µg/mL) | MIC (Candida parapsilosis [17]; [40]): 250 µM (≈ 67.3 µg/mL) | MIC (Aspergillus fumigatus [18]; [41]): 62.5 µM (≈ 16.8 µg/mL) | MIC (Nakaseomyces glabratus [19]; [42]): 125 µM (≈ 33.6 µg/mL) | MIC (Pichia kudriavzevii [20]; [43]): 500 µM (≈ 135 µg/mL) | MIC (Aspergillus fumigatus [21]; [44]): 125 µM (≈ 33.6 µg/mL) | MIC (Candida albicans [22]; [45]): 62.5 µM (≈ 16.8 µg/mL) | MIC (Pichia kudriavzevii [23]; [46]): 500 µM (≈ 135 µg/mL) | MIC (Pichia kudriavzevii [24]; [47]): 500 µM (≈ 135 µg/mL)

O=C1OC(COC(=O)c2ccc(Cl)cc2)C=C1c1cccc(Cl)c1 (stereo unspecified)
MIC [1, 25]: 1.95 µM (≈ 0.708 µg/mL) | MIC (Trichosporon beigelii [2]; [26]): 7.81 µM (≈ 2.84 µg/mL) | MIC (Lichtheimia corymbifera [3]; [27]): 3.91 µM (≈ 1.42 µg/mL) | MIC (Candida tropicalis [4]; [28]): 15.6 µM (≈ 5.68 µg/mL) | MIC (Lichtheimia corymbifera [5]; [29]): 15.6 µM (≈ 5.68 µg/mL) | MIC (Nakaseomyces glabratus [6]; [30]): 1.95 µM (≈ 0.708 µg/mL) | MIC [7, 31]: 3.91 µM (≈ 1.42 µg/mL) | MIC (Clavispora lusitaniae [8]; [32]): 15.6 µM (≈ 5.68 µg/mL) | MIC (Candida albicans [9]; [33]): 1.95 µM (≈ 0.708 µg/mL) | MIC (Candida albicans [10]; [34]): 7.81 µM (≈ 2.84 µg/mL) | MIC (Candida parapsilosis [11]; [35]): 31.2 µM (≈ 11.3 µg/mL) | MIC (Clavispora lusitaniae [12]; [36]): 7.81 µM (≈ 2.84 µg/mL) | MIC (Trichosporon beigelii [13]; [37]): 15.6 µM (≈ 5.68 µg/mL) | MIC (Pichia kudriavzevii [14]): 15.6 µM (≈ 5.68 µg/mL) | MIC (Candida tropicalis [15]; [38]): 31.2 µM (≈ 11.3 µg/mL) | MIC (Candida albicans [16]; [39]): 7.81 µM (≈ 2.84 µg/mL) | MIC (Candida parapsilosis [17]; [40]): 7.81 µM (≈ 2.84 µg/mL) | MIC (Aspergillus fumigatus [18]; [41]): 1.95 µM (≈ 0.708 µg/mL) | MIC (Nakaseomyces glabratus [19]; [42]): 1.95 µM (≈ 0.708 µg/mL) | MIC (Pichia kudriavzevii [20]; [43]): 7.81 µM (≈ 2.84 µg/mL) | MIC (Aspergillus fumigatus [21]; [44]): 3.91 µM (≈ 1.42 µg/mL) | MIC (Candida albicans [22]; [45]): 3.91 µM (≈ 1.42 µg/mL) | MIC (Pichia kudriavzevii [23]; [46]): 15.6 µM (≈ 5.68 µg/mL) | MIC (Pichia kudriavzevii [24]; [47]): 15.6 µM (≈ 5.68 µg/mL)

CC(C)(C)C(=O)OCC1C=C(c2ccc(Cl)c(Cl)c2)C(=O)O1 (single isomer, unassigned; (+))
MIC [1]: 0.34 µM (≈ 0.117 µg/mL) | MIC (Trichosporon beigelii [2]): 2.68 uM l-1 | MIC (Lichtheimia corymbifera [3]): 10.73 uM l-1 | MIC (Candida tropicalis [4]): 5.36 uM l-1 | MIC (Lichtheimia corymbifera [5]): 10.73 uM l-1 | MIC (Nakaseomyces glabratus [6]): 0.67 µM (≈ 0.23 µg/mL) | MIC [7]: 0.67 uM l-1 | MIC (Clavispora lusitaniae [8]): 2.68 uM l-1 | MIC (Candida albicans [9]): 0.67 µM (≈ 0.23 µg/mL) | MIC (Candida albicans [10]): 1.34 uM l-1 | MIC (Candida parapsilosis [11]): 5.36 uM l-1 | MIC (Clavispora lusitaniae [12]): 1.34 uM l-1 | MIC (Trichosporon beigelii [13]): 5.36 uM l-1 | MIC (Candida tropicalis [15]): 10.73 uM l-1 | MIC (Candida albicans [16]): 2.68 µM (≈ 0.92 µg/mL) | MIC (Candida parapsilosis [17]): 2.68 uM l-1 | MIC (Aspergillus fumigatus [18]): 1.34 uM l-1 | MIC (Nakaseomyces glabratus [19]): 1.34 uM l-1 | MIC (Pichia kudriavzevii [20]): 5.36 uM l-1 | MIC (Aspergillus fumigatus [21]): 2.68 uM l-1 | MIC (Candida albicans [22]): 1.34 uM l-1 | MIC (Pichia kudriavzevii [23]): 10.73 uM l-1 | MIC (Pichia kudriavzevii [24]): 5.36 uM l-1
